Results: ChEMBL document CHEMBL4020787, “Lodopyridones B and C from a marine sediment-derived bacterium Saccharomonospora sp” (Bioorg Med Chem Lett, 2017)
Activity calls are given as the source filed them. The calls are words filed in the database; no cut-off is given here.

Tests used:
[1] = target: Beta-secretase 1 (Homo sapiens) (UniProt P56817); assay: Inhibition of BACE1 (unknown origin) at 100 uM using Rh-EVNLDAEFK-Quencher as substrate after 60 mins by fluorescence spectroscopy relative to control
Summary of the method: (§1)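 Enzyme tested across a concentration series, with isoliquiritigenin as the reference drug. Activity is reported as percent inhibition.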

[2] = target: Beta-secretase 1 (Homo sapiens) (UniProt P56817); assay: Inhibition of BACE1 (unknown origin) at 1 to 100 uM using Rh-EVNLDAEFK-Quencher as substrate after 60 mins by fluorescence spectroscopy; summary of the method: as §1
[3] = target: Beta-secretase 1 (Homo sapiens) (UniProt P56817); assay: Inhibition of BACE1 (unknown origin) at <100 nM using Rh-EVNLDAEFK-Quencher as substrate after 60 mins by fluorescence spectroscopy; summary of the method: as §1
[4] = target: Beta-secretase 1 (Homo sapiens) (UniProt P56817); assay: Inhibition of BACE1 in human SH-SY5Y cells assessed as decrease in amyloid beta (1 to 42) production after 24 hrs by ELISA relative to control; type: cell-based
Summary of the method: (§2)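 SH-SY5Y cells were exposed to the compound, and released Aβ40 and Aβ42 were quantified separately as percent of untreated control. Isoliquiritigenin was run in parallel as the reference drug.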

[5] = target: Beta-secretase 1 (Homo sapiens) (UniProt P56817); assay: Inhibition of BACE1 in human SH-SY5Y cells assessed as decrease in amyloid beta (1 to 42) production at 1000 uM after 24 hrs by ELISA relative to control; type: cell-based; summary of the method: as §2
[6] = target: Beta-secretase 1 (Homo sapiens) (UniProt P56817); assay: Inhibition of BACE1 in human SH-SY5Y cells assessed as decrease in amyloid beta (1 to 40) production after 24 hrs by ELISA relative to control; type: cell-based; summary of the method: as §2
[7] = target: Beta-secretase 1 (Homo sapiens) (UniProt P56817); assay: Inhibition of BACE1 in human SH-SY5Y cells assessed as decrease in amyloid beta (1 to 40) production at 1000 uM after 24 hrs by ELISA relative to control; type: cell-based; summary of the method: as §2

Chain of Beta-secretase 1 (Homo sapiens) (P56817 whole entry): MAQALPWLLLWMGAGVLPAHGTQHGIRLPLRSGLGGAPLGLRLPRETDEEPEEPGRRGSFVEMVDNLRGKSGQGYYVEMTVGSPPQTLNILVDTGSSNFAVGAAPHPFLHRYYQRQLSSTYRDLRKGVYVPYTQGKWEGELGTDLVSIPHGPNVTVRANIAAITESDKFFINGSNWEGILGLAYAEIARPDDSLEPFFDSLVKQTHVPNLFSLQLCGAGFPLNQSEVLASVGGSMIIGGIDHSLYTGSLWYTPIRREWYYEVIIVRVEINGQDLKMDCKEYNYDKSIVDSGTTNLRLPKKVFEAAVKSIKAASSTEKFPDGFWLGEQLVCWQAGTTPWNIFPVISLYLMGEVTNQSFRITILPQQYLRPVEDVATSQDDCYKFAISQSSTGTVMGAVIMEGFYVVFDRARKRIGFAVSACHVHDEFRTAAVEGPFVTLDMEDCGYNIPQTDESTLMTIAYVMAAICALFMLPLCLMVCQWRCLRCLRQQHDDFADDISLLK

| Compound | inhibition [1] [%] | inhibition [2] | inhibition [3] | inhibition [4] | inhibition [5] [%] | inhibition [6] | inhibition [7] [%] |
| --- | --- | --- | --- | --- | --- | --- | --- |
| COc1c(-c2csc(-c3ccc4cc(Cl)ccc4n3)n2)n(C)c(C(=O)NCCO)c([S+](C)[O-])c1=O (stereo not drawn) | 51 | Dose-dependent effect | inactive |  |  |  |  |
| COc1c(-c2csc(-c3ccc4cc(Cl)ccc4n3)n2)n(C)c(C(=O)NCCO)c(SC)c1=O | 42 | Dose-dependent effect | inactive |  |  |  |  |
| COc1c(-c2csc(-c3ccc4cc(Cl)ccc4n3)n2)n(C)c(C(=O)NCCOC(C)=O)c(SC)c1=O | 60 | Dose-dependent effect | inactive | Dose-dependent effect | 49 | Dose-dependent effect | 41 |
